Assay results as given in the RNAGym collection of RNA variant scans (doi:10.1126/science.aae0568).
Fewer inactive variants are shown than the library holds.

B1: tRNA (parent)
chain: GUUCCGUUGGCGUAAUGGUAACGCGUCUCCCUCCUAAGGAGAAGACUGCGGGUUCGAGUCCCGUACGGAACG

Variants of: B1
Test: yeast fitness relative to wild type (ratio to wild type); higher = fitter; tRNA-Arg(CCU), competitive growth, 37 C, YPD
Summary of the method: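 Changes in genotype frequencies gave Darwinian fitness relative to wild type. Frequencies were read by 100-nucleotide paired-end sequencing of gene amplicons before and after pooled Saccharomyces cerevisiae strains, carrying tRNA-Arg(CCU) gene variants at the native locus, were competed in YPD at 37°C for 24 hours in six replicates. A genotype was kept only with ≥ 100 starting reads, and estimates < 0.5 were set to 0.5.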

Variant	yeast fitness
GUUCCGUUGGCGUAAAGGUAGCGCGUGUCCCUCCUAAGGAGAAGACUGCGGGUUCGGGUCCCGUACGGAACG	≤ 0.5
GUUCCGUUGGCGUAAAGGUACCGCGUCUCCCUCAUACGGAGAAGACUGCGGGUUCGAGUCCCGUACGAAACG	≤ 0.5
GUUCCGUUGGCGUAUUGGUAACGCGUCUCCCUCCUAAGGAGAAGACUGCGGGUUCGAGUCCCGGACGGUACG	≤ 0.5
GUUCCGUUGGCGUAAAGGUAACGCGUCUCCCUCCUAAGGAGAGGACUGCGGGUUCGAGUCCCGUACGGGGCG	≤ 0.5
GUUCCGUUGGCGUAUUGGUAACGCGACUCCCUCCUAAGGAGAAGACUGCGGGUUCGCGUCCCGUACGGAACG	≤ 0.5
GUUCCGUUGGCGUAAAGGUACCGCGUCUCCCUCCUAAGGAGAAAACUGCGGGUUCGAGACCCGUACGGAACG	0.847
GUUCCGUUGGCGUAAAGGUAGCGCGUCUCCUUCGUAAGGAGAAGCCUGCGGGUUCGAGUCCCGUAGGGAACG	≤ 0.5
GUUCCGUUGGCGUAAAGGUUACGGGUCUCCCUGCUAAGGAGAAGACUGCGGGUUCGAGUCACGUACCGAACG	0.561
GUUCCGUUGGCGUAAAGGUUACGGGUCUCCCUGCUAAGGAGAAGACUGCGGGUUCGAGUCCCGUGAGGAACG	≤ 0.5
GUUCCGUUGGCGUAUUGGUAACGCGUCACCCUCCUAAGGAGAAAACUGCGGGUUCGAGUCCCGCACGGAACG	≤ 0.5
GUUCCGUUGGCGUAAAGGUAACGCGUCUCCCUCCUAAGGAGACGACUGUGGGUUCGAGUCCCGUACGGAACG	0.656
GUUCCGUUGGCGUAAAGGUACCGCGUCUUCCUCCUAAGGAGAAGACUGCGGGUUCGAGUCCCGUACGGAACG	≤ 0.5
GUUCCGUUGGCGUAAAGGUAACGCGUCUCCCUCCUAAGGAGGAGACUGCGGGUUCGAGUCCCGUACGGAACG	0.749
GUUCCGUUGGCGUAAAGGUACCGCGUCUCCCUCCUACGGAGAAGACUGCGGGUUCGAGUCCCGUACGAAACG	0.551
GUUCCGUUGGCGUAUUGGUAACGCGGCUCCCUCCAAAGGAAAAGACUGCGGGUUCGAGUCCCGUACGGAACG	≤ 0.5
GUUCCGUUGGCGUAAAGGUAUCGCGUCUCCCUCCUAAGGAGAAGAUUGCGGGUUCGAGUCGCGUACGGAACG	≤ 0.5
GUUCCGUUGGCGUAUUGGUAACGCGUCUCCCCCCUAAGGAGAAGACUGCGGCUUCGAGUCCCGUACGGAACG	0.539
GUUCCGUUGGCGUAAAGGUAUCGCGUUUCCCUCCUAAGGUGAAGACUGCGGGUUCGAGUCCCGUAAGGAACG	≤ 0.5
GUUCCGUUGGCGUAAAGGUGGCGCGUCUCCCUCUUAAGGAGAAAACUGCGGGUUCGAGUCACGUACCGAACG	≤ 0.5

Variant	yeast fitness
GUUCCGUUGGCGUAUUGGUAACGCGUCUCCCUCCCAAGGAAAAGACUGCGGGUUCGAGUACCGUUCGGGACG	0.563
GUUCCGUUGGCGUAAAGGUACCGCGUCUCCCUCCUAAGGAGAAGACUGCGGGUUCGAAUCCCGUACGGAACG	≤ 0.5
GUUCCGUUGGCGUAUUGGUAACGCGUCACCCUGCUAAGGAGAAGACUGCGGGUUCGAGUCCCGUACGGAACG	0.561
GUUCCGUUGGCGUAAAGGUAACGCGUCUCCCUCCUAAGGAGUAGACUGCGGGUUCAAAUCCCGUACGGAACG	0.817
GUUCCGUUGGCGUAAAGGUUACGCGUCUCCCUCCUAAGGAGAAGAAUGCGGGUUCGAGUCCCGUACGGAACG	≤ 0.5
GUUCCGUUGGCGUAAAGGUAACGCGUCUCCCUCCUAAGGAGAAGACUGCGGGUUCGAGUCCCGUACGGAACG	0.992
GUUCCGUUGGCGUAUUGGUAACGCGUCUCCCUCCUAAGGAGAAGACUGCGGGGUCGCGUCCCGUACGGUACG	0.625
GUUCCGUUGGCGUAUUGGUAACGCGUCACCCUCCUAAGGAGAAGACUGUGGGUUCGAGACCCGUAAGGAACG	≤ 0.5
GUUCCGUUGGCGUAAAGGUAACGCGUCUCCCUCCUAGGGAGAGGACUGCGGGUUCGAGUCCCGUACGGAACG	≤ 0.5
GUUCCGUUGGCGUAAAGGUAACGCGUCUCCCUCCUAAGGAGGAGACUGGGGGUUCGAGUCCCGUACGGAACG	0.542
GUUCCGUUGGCGUAAAGGUAACGCGUCUCCCUCCUAAGGAGAAGCCUGCGGGUUCGAGUCCCGUGCGGAACG	≤ 0.5
GUUCCGUUGGCGUAAAGGUUACGCGUCUCCCUCCUAAGGAGAAGACUGCGGGUUCGAGUCCCGUACGGAACG	0.855
GUUCCGUUGGCGUAAAGGUGACGCGUCUCCCUCCUAAGGAGAAGACUGCGGGUUCGAGUCCCGUACGGAACG	0.961
GUUCCGUUGGCGUAAAGGUGACGCGUCUCCCUCCUAAGGAGAAGACUGCGGGUUCGAGUCCAGUACGGAACG	0.546
GUUCCGUUGGCGUAUUGGUAACGCGACUCCCUCCUAAGGAGAAGACUGCGGGUUCGAGUUCCGUACAGAACG	≤ 0.5
GUUCCGUUGGCGUAUUGGUAACGCGUCUCCCUCCUAAGGAGAAGACUGCGGGAUCGAGUCCCAUACGGAACG	≤ 0.5
GUUCCGUUGGCGUAUUGGUAACGCGUCUCCCUCCUAAGGAGAAGACUGCGGGAUCGAGUCCCGUACGGAACG	0.648
GUUCCGUUGGCGUAUUGGUAACGCGUCACCCUGCUAAGGAGAAGACUGCGGGUUCGAGUCCCGAACGGAACG	≤ 0.5
